Source: BindingDB's records for doi:10.1016/j.bmcl.2009.05.124 (Amgen, 2009)

target: Neuromedin-B receptor (Homo sapiens, UniProt P28336); test: Displacement of [125I]-(D-Tyr0)NMB from human neuromedin B receptor transfected in HEK293 cells
Outline: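 Whole-cell competition binding used 1 × 10⁶ HEK293 cells stably transfected with hNMBR, with 150 pM ¹²⁵I-[D-Tyr0]NMB (2200 Ci/mmol), in DMEM for 1 h at room temperature. Bound ligand was separated by filtration and total bound counts were measured. Day-to-day standard error was <30%; well-to-well variability was <10%.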

Sequence of Neuromedin-B receptor (P28336 whole entry): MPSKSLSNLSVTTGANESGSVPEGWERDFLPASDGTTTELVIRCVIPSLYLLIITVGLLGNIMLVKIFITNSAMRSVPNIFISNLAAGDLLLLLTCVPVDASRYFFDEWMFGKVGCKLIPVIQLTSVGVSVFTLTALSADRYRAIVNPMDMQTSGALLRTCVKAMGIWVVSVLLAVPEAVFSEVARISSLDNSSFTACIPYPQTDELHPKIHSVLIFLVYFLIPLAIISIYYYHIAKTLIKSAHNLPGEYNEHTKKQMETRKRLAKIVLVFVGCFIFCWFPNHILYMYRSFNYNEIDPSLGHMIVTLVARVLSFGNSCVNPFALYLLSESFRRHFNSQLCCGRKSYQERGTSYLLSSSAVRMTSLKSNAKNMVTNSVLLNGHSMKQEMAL

| Structure (SMILES) | IC50 [nM] |
| --- | --- |
| Cc1ccc2c(c1)NC(c1ccccc1C(F)(F)F)C1C(=O)CC(C)(C)CC1=N2 (configuration not stated) [3,3,8-trimethyl-11-(2-(trifluoromethyl)phenyl)-2,3,4,5,10,11-hexahydro-1H-dibenzo[b,e][1,4]diazepin-1-one] | 250 |
| CSc1ccccc1C1Nc2cc(C)ccc2N=C2CC3(CCCC3)CC(=O)C21 (configuration not stated) [8'-methyl-11'-(2-(methylthio)phenyl)-4',5',10',11'-tetrahydrospiro[cyclopentane-1,3'-dibenzo[b,e][1,4]diazepin]-1'(2'H)-one] | 250 |
| Cc1ccc2c(c1)NC(c1c(F)cccc1Cl)C1C(=O)CCC1=N2 (configuration not stated) [10-(2-chloro-6-fluorophenyl)-7-methyl-2,3,9,10-tetrahydrobenzo[b]cyclopenta[e][1,4]diazepin-1(4H)-one] | 10000 |
| Cc1ccc2c(c1)NC(c1c(F)cccc1Cl)C1C(=O)CC3(CCCC3)CC1=N2 (configuration not stated) [11'-(2-chloro-6-fluorophenyl)-8'-methyl-4',5',10',11'-tetrahydrospiro[cyclopentane-1,3'-dibenzo[b,e][1,4]diazepin]-1'(2'H)-one] | 280 |
| CC1(C)CC(=O)C2C(=Nc3ccc(C#N)cc3NC2c2c(F)cccc2Cl)C1 (configuration not stated) [11-(2-chloro-6-fluorophenyl)-3,3-dimethyl-1-oxo-2,3,4,5,10,11-hexahydro-1H-dibenzo[b,e][1,4]diazepine-8-carbonitrile] | 1300 |
| CC1(C)CC(=O)C2C(=Nc3ccc(C(N)=O)cc3NC2c2c(F)cccc2Cl)C1 (configuration not stated) [11-(2-chloro-6-fluorophenyl)-3,3-dimethyl-1-oxo-2,3,4,5,10,11-hexahydro-1H-dibenzo[b,e][1,4]diazepine-8-carboxamide] | 10000 |
| CC1(C)CC(=O)C2C(=Nc3ccc(C(=O)O)cc3NC2c2c(F)cccc2Cl)C1 (configuration not stated) [11-(2-chloro-6-fluorophenyl)-3,3-dimethyl-1-oxo-2,3,4,5,10,11-hexahydro-1H-dibenzo[b,e][1,4]diazepine-8-carboxylic acid] | 10000 |
| CC1(C)CC(=O)C2C(=Nc3ccc(OC(F)(F)F)cc3NC2c2c(F)cccc2Cl)C1 (configuration not stated) [11-(2-chloro-6-fluorophenyl)-3,3-dimethyl-8-(trifluoromethoxy)-2,3,4,5,10,11-hexahydro-1H-dibenzo[b,e][1,4]diazepin-1-one] | 1300 |
| CC1(C)CC(=O)C2C(=Nc3ccc(O)cc3NC2c2c(F)cccc2Cl)C1 (configuration not stated) [11-(2-chloro-6-fluorophenyl)-8-hydroxy-3,3-dimethyl-2,3,4,5,10,11-hexahydro-1H-dibenzo[b,e][1,4]diazepin-1-one] | 10000 |
| Cc1ccc2c(c1)NC(c1ccccc1Cl)C1C(=O)CC(C)(C)CC1=N2 (configuration not stated) [11-(2-chlorophenyl)-3,3,8-trimethyl-2,3,4,5,10,11-hexahydro-1H-dibenzo[b,e][1,4]diazepin-1-one] | 280 |
| Cc1ccc2c(c1)NC(c1ccccc1F)C1C(=O)CC(C)(C)CC1=N2 (configuration not stated) [11-(2-fluorophenyl)-3,3,8-trimethyl-2,3,4,5,10,11-hexahydro-1H-dibenzo[b,e][1,4]diazepin-1-one] | 1300 |
| Cc1ccc2c(c1)NC(c1ccccc1C(F)(F)F)C1C(=O)CC3(CCCC3)CC1=N2 (stereo not drawn) [(-)-8'-methyl-11'-(2-(trifluoromethyl)phenyl)-4',5',10',11'-tetrahydrospiro[cyclopentane-1,3'-dibenzo[b,e][1,4]diazepin]-1'(2'H)-one] | 96 |
